For one series, the system named is MCF7. As to the kind of experiment: Antiproliferative activity against human MCF7 cells assessed as inhibition of cell growth incubated for 72 hrs by MTT assay. Type of series: functional, cell-based. Conditions: MCF7, 72 h. A digest of the protocol:
(§1)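 Cells kept in Eagle's MEM with 10% FBS, 1% non-essential amino acids and 1% antibiotic-antimycotic at 37 °C, 5% CO2. Seeded at 5000 cells per well and incubated overnight before compound addition. Growth inhibition tested at 10 and 30 μM, IC50 from 1.0–30.0 μM (four concentrations). MTT added for 4 h, formazan dissolved in DMSO, absorbance read at 545 nm. Untreated control, two experiments of five wells.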

The subject of another series is HeLa. As to the kind of experiment: Antiproliferative activity against human HeLa cells assessed as inhibition of cell growth incubated for 72 hrs by MTT assay. Type of series: functional, cell-based. Summed up: as §1
In general terms: Tetrazolium assays rely on reduction of a dye to a coloured formazan, in cell work by metabolically active cells.

Series [1] in a line: Cytotoxicity against mouse NIH/3T3 cells assessed as inhibition of cell growth incubated for 72 hrs by MTT assay. The series is classed as toxicity, cell-based, NIH3T3. Summed up: as §1
A further series relates to SiHa. As to the kind of experiment: Antiproliferative activity against human SiHa cells assessed as inhibition of cell growth incubated for 72 hrs by MTT assay. Type of series: functional, cell-based. A digest of the protocol:
as §1

The subject of the next series is MDA-MB-231. Description: Antiproliferative activity against human MDA-MB-231 cells assessed as inhibition of cell growth incubated for 72 hrs by MTT assay. The series is classed as functional, cell-based. The conditions noted are these: MDA-MB-231, 72 h. Summed up: as §1
The test system of the next series is A2780. As to the kind of experiment: Antiproliferative activity against human A2780 cells assessed as inhibition of cell growth incubated for 72 hrs by MTT assay. Type of series: functional, cell-based. The conditions noted are these: A2780, 72 h. A digest of the protocol:
as §1

Structures are written as SMILES.

As for `CCOC(=O)[C@H]1c2c(C)cccc2[C@H]2CC[C@@]3(CO)C[C@]21C[C@@H]3N[C@@H](C)c1cccc2ccccc12`, the IC50 came out at 3.43 µM in the series with MCF7, 20.7 µM in the series with HeLa, 22.3 µM in the series on SiHa and 10.4 µM in the series with MDA-MB-231. In series [1], the IC50 at 72 h amounted to 6.02 µM.
Turning to `CCOC(=O)[C@H]1c2c(C)cccc2[C@H]2CC[C@@]3(CO)C[C@]21C[C@@H]3NCc1cc(Br)ccc1O`, the IC50 worked out at 3.85 µM in the series with MCF7; 5.06 µM in the series with HeLa; 5.08 µM with A2780; 21.9 µM in the series with SiHa; 6.48 µM in the series with MDA-MB-231. Also, in series [1], the IC50 at 72 h came to 19.7 µM.
As for `CCOC(=O)[C@H]1c2c(C)cccc2[C@H]2CC[C@@]3(CN[C@@H](C)c4ccc5ccccc5c4)C[C@]21C[C@H]3O`, the IC50 was determined as 3.66 µM in the series with MCF7, 5.1 µM in the series with HeLa and 4.36 µM in the series on SiHa. For the same compound, in series [1], the IC50 at 72 h was 4.62 µM.
For the compound `CCOC(=O)[C@H]1c2c(C)cccc2[C@H]2CC[C@@]3(CO)C[C@]21C[C@@H]3N[C@H](C)c1cccc2ccccc12`, the IC50 in the series on MCF7 was determined as 7.07 µM; in the series on HeLa, 18.6 µM; with A2780, 4.57 µM; in the series with SiHa, 22.7 µM; with MDA-MB-231 it was 19.3 µM. Moreover, in series [1], the IC50 at 72 h came to 14.5 µM.
Consider `CCOC(=O)[C@H]1c2c(C)cccc2[C@H]2CC[C@@]3(CO)C[C@]21C[C@@H]3NCCc1c[nH]c2ccccc12`, for which the IC50 in the series with MCF7 worked out at 3.14 µM; in the series with HeLa, 4.01 µM; in the series on A2780, 4.57 µM; in the series with SiHa, 4.12 µM; in the series with MDA-MB-231 it was 4.71 µM. In addition, the IC50 at 72 h in series [1] worked out at 13 µM.
For `CCOC(=O)[C@H]1c2c(C)cccc2[C@H]2CC[C@]3(O)C[C@@]21C[C@]3(O)CN[C@@H](C)c1cccc2ccccc12`, the half-maximal inhibitory concentration (IC50) in the series on HeLa, in the series with A2780, in the series on SiHa and with MDA-MB-231 was 4.38 µM throughout. Besides, in series [1], the half-maximal inhibitory concentration (IC50) at 72 h came to 4.38 µM.
Turning to `CCOC(=O)[C@H]1c2c(C)cccc2[C@H]2CC[C@@]3(CNCc4ccc(F)cc4)C[C@]21C[C@H]3O`, the IC50 in the series with MCF7 stood at 4.4 µM; in the series with HeLa it was 18.8 µM; in the series with SiHa, 8.4 µM; in the series with MDA-MB-231 it was 7.71 µM. Further, the IC50 at 72 h in series [1] is 15.2 µM.
As to `CCOC(=O)[C@H]1c2c(C)cccc2[C@H]2CC[C@@]3(CNCc4cc(Br)ccc4O)C[C@]21C[C@H]3O`, the half-inhibitory concentration (IC50) in the series on MCF7 worked out at 2.42 µM; in the series with HeLa, 4.71 µM; in the series on A2780, 5.39 µM; in the series with SiHa, 20.6 µM; in the series on MDA-MB-231 it was 4.99 µM. The IC50 at 72 h in series [1] worked out at 13 µM.
Consider `CCOC(=O)[C@H]1c2c(C)cccc2[C@H]2CC[C@@]3(CNCc4ccc(OC)cc4)C[C@]21C[C@H]3O`, for which the IC50 in the series on MCF7 came to 4.08 µM; with HeLa, 12.9 µM; in the series with A2780, 13.8 µM; in the series on SiHa, 17.7 µM; in the series with MDA-MB-231, 6.5 µM. In addition, the IC50 at 72 h in series [1] was determined as 14.7 µM.

As usually defined, the IC50 is the midpoint of a concentration-inhibition curve.
